# Tests used:
# [1] = molecular target: T1, Type-1 angiotensin II receptor A (Rattus norvegicus) (UniProt P25095); assay: (§1) Antagonist activity at AT1 receptor in rat aortic rings; type: functional
# T1 sequence (whole entry): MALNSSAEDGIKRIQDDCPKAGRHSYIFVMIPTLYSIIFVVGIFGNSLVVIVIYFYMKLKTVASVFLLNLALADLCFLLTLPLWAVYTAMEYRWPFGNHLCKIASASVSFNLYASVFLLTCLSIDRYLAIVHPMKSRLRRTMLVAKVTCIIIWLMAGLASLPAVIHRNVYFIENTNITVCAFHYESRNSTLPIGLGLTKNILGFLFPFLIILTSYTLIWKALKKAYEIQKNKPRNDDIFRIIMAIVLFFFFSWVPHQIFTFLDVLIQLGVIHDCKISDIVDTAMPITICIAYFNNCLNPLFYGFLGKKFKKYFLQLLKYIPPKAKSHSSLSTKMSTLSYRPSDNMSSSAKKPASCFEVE
# In short: (§2)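 Isolated rat aortic ring in 10 ml bath of Krebs–Henseleit at 37 °C, pH 7.4, oxygenated, under 1 g tension. Ang II cumulative curve in 0.5-log steps (1 × 10−10 to 1 × 10−5), repeated after 15 min antagonist exposure at 1, 3 or 10 nmol. Response taken as % of maximal Ang II tension.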
# [2] = molecular target: T2, Type-1 angiotensin II receptor A (Rattus norvegicus, UniProt P25095); assay: as §1; type: functional; details: read-out: pA2 (converted); in short: as §2
# T2 sequence (P25095 whole entry): T1 sequence (whole entry)
# Rattus norvegicus [3] = assay: Antihypertensive effect in desoxycortisone acetate-induced hypertensive rat assessed as maximum decrease in mean arterial blood pressure at 3 mg/kg, ip after 6 hrs; type: functional, Artery; details: route intraperitoneal
# In short: (§3)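 Hypertension induced by uninephrectomy plus DOCA 40 mg kg−1 sc twice weekly for up to six weeks, with 1.0% NaCl and 0.2% KCl in drinking water; sham rats got tap water. Compound given ip, and mean arterial blood pressure measured 6 h after dosing. Activity expressed as fall in MABP.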
# Rattus norvegicus [4] = assay: Antihypertensive effect in desoxycortisone acetate-induced hypertensive rat assessed as maximum decrease in mean arterial blood pressure at 5 mg/kg, ip after 6 hrs; type: functional, Artery; details: route intraperitoneal; in short: as §3
Compound,pA10 [1],Kb [2] [nM],Activity (Rattus norvegicus [3]) [mmHg],Activity (Rattus norvegicus [4]) [mmHg]
CCCCc1nc2cc(S(=O)(=O)NC(C)C)ccc2n1Cc1ccc(-c2ccccc2C(=O)O)cc1,6.3,63.1,51.7,–
CCCCc1nc2cc(S(=O)(=O)NC3CCCCC3)ccc2n1Cc1ccc(-c2ccccc2C(=O)O)cc1,5.7,12.6,64.4,–
CCCCc1nc2cc(S(=O)(=O)O)ccc2n1Cc1ccc(-c2ccccc2C(=O)O)cc1,5.8,251,44.7,–
CCCCc1nc2ccccc2n1Cc1ccc(-c2ccccc2C(=O)O)cc1,6.7,3.16,–,–
CCCCc1nc2cc(S(=O)(=O)NC(C)(C)C)ccc2n1Cc1ccc(-c2ccccc2C(=O)O)cc1,5.4,3.98,62.4,–
CCCCNS(=O)(=O)c1ccc2c(c1)nc(CCCC)n2Cc1ccc(-c2ccccc2C(=O)O)cc1,6.2,100,47.6,–
CCCCc1nc2cc(S(=O)(=O)NC)ccc2n1Cc1ccc(-c2ccccc2C(=O)O)cc1,6.3,126,52.5,–

# Second part, led by results:
pA10 [1],Kb [2] [nM],Compound,Activity (Rattus norvegicus [3]) [mmHg],Activity (Rattus norvegicus [4]) [mmHg]
7.1,–,CCCCc1nc(Cl)c(CO)n1Cc1ccc(-c2ccccc2-c2nnn[nH]2)cc1 [LOSARTAN],–,58.3
6.2,79.4,CCCCc1nc2cc(S(=O)(=O)NCC)ccc2n1Cc1ccc(-c2ccccc2C(=O)O)cc1,49.9,–
6.1,200,CCCCc1nc2cc(S(N)(=O)=O)ccc2n1Cc1ccc(-c2ccccc2C(=O)O)cc1,51.4,–
6.4,79.4,CCCCc1nc2cc(S(=O)(=O)NCCC)ccc2n1Cc1ccc(-c2ccccc2C(=O)O)cc1,50.2,–
6.7,3.16,CCOc1nc2cccc(C(=O)O)c2n1Cc1ccc(-c2ccccc2-c2nnn[nH]2)cc1,–,56.2

# Reference: ChEMBL document CHEMBL1139262, “Design, synthesis, and evaluation of 5-sulfamoyl benzimidazole derivatives as novel angiotensin II receptor antagonists” (Bioorg Med Chem, 2008)
